The source of these data is paper PMC8359128 (ACS Omega, 2021).

Where only a bound is given, the exact number is not on record here.

Assay [1] has as its target T1, human CB1 receptor (Homo sapiens, UniProt P21554). The assay can be described thus: Competitive radioligand. In kind it is binding. Conditions: for inhibition at 10 µM: read-out: % displacement at 10 μM CB1.
In assay [2] the target is T2, human CB2 receptor (Homo sapiens, UniProt P34972). The assay can be described thus: Competitive radioligand. Type of assay: binding. The following applies: for inhibition at 10 µM: read-out: % displacement at 10 μM CB2.
T2 sequence (P34972 whole entry): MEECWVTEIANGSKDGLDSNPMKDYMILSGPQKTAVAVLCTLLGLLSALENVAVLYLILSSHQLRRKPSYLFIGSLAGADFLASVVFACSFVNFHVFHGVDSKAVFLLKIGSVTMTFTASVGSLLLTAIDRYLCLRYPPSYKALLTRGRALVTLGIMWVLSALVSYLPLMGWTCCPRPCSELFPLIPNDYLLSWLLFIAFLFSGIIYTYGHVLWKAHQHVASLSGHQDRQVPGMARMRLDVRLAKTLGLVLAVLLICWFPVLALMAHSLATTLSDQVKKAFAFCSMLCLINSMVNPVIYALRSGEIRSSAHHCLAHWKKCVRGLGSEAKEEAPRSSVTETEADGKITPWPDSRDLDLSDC
The target of assay [3] is T1, human CB1 receptor. The assay can be described thus: [35S]-GTPγS functional assay, CB1. Type of assay: biochemical. The following applies: for functional behavior at CB1: GTPγS. In a few lines: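 Membranes (20 µg) from HEK293 cells stably expressing human CB1, incubated with 0.5 nM [35S]-GTPγS, 30 µM GDP and test compound in 50 mM Tris-HCl, 150 mM NaCl, 9 mM MgCl2, 0.2 mM EGTA, 1.4 mg/mL BSA, pH 7.4. Incubation 2 h, 37 °C, gentle shaking. […] Filtration, scintillation counting. Duplicates; EC50 by nonlinear regression.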

In assay [4] the target is T2, human CB2 receptor. The assay can be described thus: [35S]-GTPγS functional assay, CB2. Type of assay: biochemical. Conditions: for functional behavior at CB2: GTPγS. On the technique in general: GTPγS is a poorly hydrolysed GTP analogue; its binding reports G protein activation.
For assay [5] the following is noted: (−)-trans vs (+)-trans isomer; cited from earlier work.
Where [6] appears, read: IC50 CB2 displacement (bound given in text).
Setting [7] is: IC50 ± SEM CB2, competitive radioligand binding, triplicate.

In general, Ki refers to a dissociation constant, usually derived from enzyme kinetics or from competition with a known ligand. Low values mean a stronger hold on the target, high ones a looser hold on the target. What is called IC50 is the concentration that gives 50% inhibition. Higher therefore signals weaker potency in that assay. One may read the EC50 as the concentration at which the effect is half-maximal. A lower EC50 goes with greater potency.

T1 sequence (P21554 whole entry): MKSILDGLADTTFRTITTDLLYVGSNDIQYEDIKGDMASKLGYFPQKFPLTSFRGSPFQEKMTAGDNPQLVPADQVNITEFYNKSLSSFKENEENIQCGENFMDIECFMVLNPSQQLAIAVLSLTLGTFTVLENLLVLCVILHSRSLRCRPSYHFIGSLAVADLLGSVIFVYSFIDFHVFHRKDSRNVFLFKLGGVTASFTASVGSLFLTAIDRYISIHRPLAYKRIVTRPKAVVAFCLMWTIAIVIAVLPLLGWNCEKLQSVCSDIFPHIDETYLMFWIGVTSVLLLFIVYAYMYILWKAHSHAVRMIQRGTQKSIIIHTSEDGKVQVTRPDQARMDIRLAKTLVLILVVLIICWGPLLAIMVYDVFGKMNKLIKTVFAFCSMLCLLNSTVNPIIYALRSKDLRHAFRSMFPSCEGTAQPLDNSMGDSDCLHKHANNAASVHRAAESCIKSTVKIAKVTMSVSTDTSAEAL

For `C[C@H]1CC[C@H]2[C@H](C1)c1c(O)cc(-c3ccccc3)cc1OC2(C)C` [11A, (6aS,9S,10aS)-6,6,9-Trimethyl-3-phenyl-6a,7,8,9,10,10a-hexahydro-6H-benzo[c]chromen-1-ol], the inhibition at 10 µM on human CB1 receptor [1] was 34.3%; at human CB2 receptor [2], 57.3%. For the same compound, at human CB2 receptor [2], the inhibition constant Ki is 1570 ± 836 nM. Also, the IC50 on human CB2 receptor [2] (setting [6]) was not above 3200 nM; at human CB2 receptor [2] (setting [7]), 3150 ± 1670 nM.

For `C[C@H]1CC[C@H]2[C@H](C1)c1c(O)cc(-c3ccc(C#N)cc3)cc1OC2(C)C` [11C, 4-((6aS,9S,10aS)-1-Hydroxy-6,6,9-trimethyl-6a,7,8,9,10,10a-hexahydro-6H-benzo[c]chromen-3-yl)benzonitrile], the inhibition at 10 µM at human CB1 receptor [1] is -7.02%; on human CB2 receptor [2], 22.1%.

As for `CCCCCC/C=C/c1cc(O)c2c(c1)OC(C)(C)[C@H]1CC[C@H](C)C[C@H]21` [11E, (6aS,9S,10aS)-6,6,9-Trimethyl-3-((E)-oct-1-en-1-yl)-6a,7,8,9,10,10a-hexahydro-6H-benzo[c]chromen-1-ol], on human CB1 receptor [1], the 50% inhibitory concentration (IC50) came to 684 ± 326 nM, the Ki came out at 342 ± 95.8 nM and the inhibition at 10 µM came to 66.8%. Further, on human CB2 receptor [2], the affinity, expressed as Ki, was 573 ± 106 nM and the inhibition at 10 µM stood at 50.4%. This compound gave an IC50 on human CB2 receptor [2] (setting [6]) not above 3200 nM. This compound gave an IC50 on human CB2 receptor [2] (setting [7]) of 1150 ± 212 nM. Moreover, at human CB1 receptor [3], a half-maximal response (EC50) required 239 ± 68 nM and the “functional behavior at CB1” value is listed as “agonist”.

For `C[C@H]1CC[C@H]2[C@H](C1)c1c(O)cc(/C=C/c3ccc(Cl)cc3)cc1OC2(C)C` [11G, (6aS,9S,10aS)-3-((E)-4-Chlorostyryl)-6,6,9-trimethyl-6a,7,8,9,10,10a-hexahydro-6H-benzo[c]chromen-1-ol], the inhibition at 10 µM stood at 7.54% on human CB1 receptor [1] and 8.7% at human CB2 receptor [2].

As to `C[C@H]1CC[C@H]2[C@H](C1)c1c(O)cc(-c3ccc4c(c3)OCO4)cc1OC2(C)C` [11B, (6aS,9S,10aS)-3-(Benzo[d][1,3]dioxol-5-yl)-6,6,9-trimethyl-6a,7,8,9,10,10a-hexahydro-6H-benzo[c]chromen-1-ol], the inhibition at 10 µM at human CB1 receptor [1] is 30.8%. For the same compound, on human CB2 receptor [2], the inhibition constant (Ki) is 117 ± 11.7 nM and the inhibition at 10 µM amounted to 67%. At human CB2 receptor [2] (setting [6]), this compound gave an IC50 not above 3200 nM.

Turning to `C[C@H]1CC[C@H]2[C@H](C1)c1c(O)cc(-c3ccoc3)cc1OC2(C)C` [11D, (6aS,9S,10aS)-3-(Furan-3-yl)-6,6,9-trimethyl-6a,7,8,9,10,10a-hexahydro-6H-benzo[c]chromen-1-ol], the inhibition at 10 µM at human CB1 receptor [1] was 34%; at human CB2 receptor [2], 44.4%.

As for `C[C@H]1CC[C@H]2[C@H](C1)c1c(O)cc(-c3cc(C(F)(F)F)cc(C(F)(F)F)c3)cc1OC2(C)C` [11K, (6aS,9S,10aS)-3-(3,5-Bis(trifluoromethyl)phenyl)-6,6,9-trimethyl-6a,7,8,9,10,10a-hexahydro-6H-benzo[c]chromen-1-ol], the inhibition at 10 µM on human CB1 receptor [1] was -26.7%; on human CB2 receptor [2], 11.2%.

On to `C[C@H]1CC[C@H]2[C@H](C1)c1c(O)cc(-c3cccc4c3oc3ccccc34)cc1OC2(C)C` [11H, (6aS,9S,10aS)-3-(Dibenzo[b,d]furan-4-yl)-6,6,9-trimethyl-6a,7,8,9,10,10a-hexahydro-6H-benzo[c]chromen-1-ol], for which the inhibition at 10 µM on human CB1 receptor [1] is 29.4%; on human CB2 receptor [2], 76.2%. In addition, on human CB2 receptor [2], affinity was put at a Ki of 63.7 ± 8.19 nM. Also, the 50% inhibitory concentration (IC50) on human CB2 receptor [2] (setting [6]) is not above 3200 nM; at human CB2 receptor [2] (setting [7]), 127 ± 16.4 nM. Moreover, a half-maximal effect at human CB2 receptor [4] (EC50 GTPγS CB2, duplicate) (EC50) was put at 5730 ± 3290 nM. In addition, the “functional behavior at CB2” value at human CB2 receptor [4] is “agonists”.

`C[C@H]1CC[C@H]2[C@H](C1)c1c(O)cc(-c3ccc(Oc4ccccc4)cc3)cc1OC2(C)C` [11I, (6aS,9S,10aS)-6,6,9-Trimethyl-3-(4-phenoxyphenyl)-6a,7,8,9,10,10a-hexahydro-6H-benzo[c]chromen-1-ol]: the inhibition at 10 µM at human CB1 receptor [1] was 34.4%; on human CB2 receptor [2], 16.3%.

Turning to `C[C@H]1CC[C@H]2[C@H](C1)c1c(O)cc(-c3csc4ccccc34)cc1OC2(C)C` [11J, (6aS,9S,10aS)-3-(Benzo[b]thiophen-3-yl)-6,6,9-trimethyl-6a,7,8,9,10,10a-hexahydro-6H-benzo[c]chromen-1-ol], at human CB1 receptor [1], the half-inhibitory concentration (IC50) is more than 2000 nM, the Ki is more than 1000 nM and the inhibition at 10 µM amounted to 56.4%. On human CB2 receptor [2], the affinity corresponds to a Ki of 40.2 ± 2.91 nM and the inhibition at 10 µM was determined as 70.4%. This compound also returned an IC50 at human CB2 receptor [2] (setting [6]) not above 3200 nM. The same compound had an IC50 on human CB2 receptor [2] (setting [7]) of 80.4 ± 5.82 nM. At human CB1 receptor [3], a half-maximal response (EC50) required 1470 ± 708 nM and the “functional behavior at CB1” value is given as “agonists”. The “functional behavior at CB2” value on human CB2 receptor [4] is “agonists”.

Consider `C[C@H]1CC[C@H]2[C@H](C1)c1c(O)cc(/C=C/c3ccc(C(F)(F)F)cc3)cc1OC2(C)C` [11F, (6aS,9S,10aS)-6,6,9-Trimethyl-3-((E)-4-(trifluoromethyl)styryl)-6a,7,8,9,10,10a-hexahydro-6H-benzo[c]chromen-1-ol], for which the inhibition at 10 µM at human CB1 receptor [1] came to 43.2%; on human CB2 receptor [2] it was 23.9%.

On to `CCCCCc1cc(O)c2c(c1)OC(C)(C)[C@@H]1CCC(C)=C[C@@H]21` [dronabinol], for which, in assay [5], the “potency relative to the (+)-trans-isomer of Δ9-THC” value is given as 6–100 times.
